Data published in ChEMBL document CHEMBL3393048, “Discovery of potent cytotoxic ortho-aryl chalcones as new scaffold targeting tubulin and mitosis with affinity-based fluorescence” (J Med Chem, 2014).
Calls of active or inactive are those of the source. The rule behind the calls is not given here.

Assays:
[1] = Antiproliferative activity against human CNE2 cells after 48 hrs by SRB method; format: functional, cell-based; details: CNE-2, 48 h
In short: (§1)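 SRB assay. Cells in DMEM high glucose with 10% FBS were seeded at 5000/well and grown 24 h; a day-0 plate was fixed at that point. Compounds were added in triplicate for 48 h. IC50 came from nonlinear regression of dose–response curves from at least two independent experiments.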

[2] = system: HepG2; test: Antiproliferative activity against human HepG2 cells after 48 hrs by SRB method; format: functional, cell-based; details: HepG2, 48 h; in short: as §1
[3] = target: Tubulin (Homo sapiens) (UniProt P68371+Q9H4B7+P0DPH7+P68366+Q13509+Q71U36+P04350+Q3ZCM7+P07437+P68363+Q9BQE3+Q6PEY2+Q13885+Q9BVA1+Q9BUF5); test: Inhibition of tubulin polymerization (unknown origin) at 5 uM by DAPI staining-based fluorescence microscopy; format: protein-complex assay
[4] = system: A549; test: Antiproliferative activity against human A549 cells after 48 hrs by SRB method; format: functional, cell-based; details: A549, 48 h
In short: as §1, with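 “h. Cells were fixed with TCA at 4 °C for 1 h, stained with 0.4% SRB, and the dye was solubilized in 10 mM Tris pH 10.4. OD was read at 515 nm with day-0 OD subtracted.” for “h.”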

[5] = system: SW480; test: Antiproliferative activity against human SW480 cells after 48 hrs by SRB method; format: functional, cell-based; details: SW480, 48 h; in short: as §1
[6] = system: MCF7; test: Antiproliferative activity against human MCF7 cells after 48 hrs by SRB method; format: functional, cell-based; details: MCF7, 48 h; in short: as §1
[7] = Antiproliferative activity against human HCT8 cells after 48 hrs by SRB method; format: functional, cell-based; details: HCT-8, 48 h; in short: as §1
[8] = system: MCF7; test: Antiproliferative activity against doxorubicin-resistant human MCF7 cells after 48 hrs by SRB method; format: functional, cell-based; details: MCF7, 48 h; in short: as §1
[9] = system: MCF7; test: Drug resistance index, ratio of IC50 for doxorubicin-resistant human MCF7 cells to IC50 for human MCF7 cells; format: functional
In short: (§2)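 Drug resistance index = IC50 in the resistant line / IC50 in its parental line. […] Pairs: A549/CDDP vs A549, MCF-7/DOX vs MCF-7, A2780/TAX vs A2780, HCT-8/VCT vs HCT-8.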

[10] = Antiproliferative activity against vincristine-resistant human HCT8 cells after 48 hrs by SRB method; format: functional, cell-based; details: HCT-8, 48 h
In short: as §1, with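 “h. Cells were fixed with TCA at 4 °C for 1 h, stained with 0.4% SRB, and the dye was solubilized in 10 mM Tris pH 10.4. OD was read at 515 nm with day-0 OD subtracted.” for “h.”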

[11] = system: A549; test: Cell cycle arrest in human A549 cells assessed as accumulation at G2/M phase at 7.81 to 250 nM after 24 hrs by Hoechst 33342 staining-based ArrayScanVTI analysis; format: functional
In short: (§3)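 A549 cells were seeded at 5000/well, cultured overnight, then treated 24 h over a 7.81–250 concentration series. Cells were fixed in prewarmed paraformaldehyde 10 min, permeabilized with Triton X-100, and nuclei stained with Hoechst 33342. Imaging was by ArrayScan VTI high-content analysis. Phase percentage = cells within a gated fluorescence intensity / total cells counted.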

[12] = system: A549; test: Cell cycle arrest in human A549 cells assessed as accumulation at G2/M phase at 125 nM after 24 hrs by Hoechst 33342 staining-based ArrayScanVTI analysis; format: functional; in short: as §3
[13] = system: A2780; test: Antiproliferative activity against taxol-resistant human A2780 cells after 48 hrs by SRB method; format: functional, cell-based; details: A2780, 48 h; in short: as §1
[14] = target: Tubulin; test: Inhibition of tubulin polymerization (unknown origin) by DAPI staining-based fluorescence microscopy; format: protein-complex assay, Homo sapiens
In short: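 Purified tubulin (99% pure; 20 μM as supplied) mixed with compound in general tubulin buffer (80 mM PIPES pH 6.9, 2.0 mM MgCl₂, 0.5 mM EGTA) with 1 mM GTP, 20% glycerol and DAPI reporter. Polymerization tracked kinetically at 37 °C as fluorescence rise (ex 360, em 450 nm). Duplicate wells per concentration. IC50 from at least two independent experiments.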

[15] = system: A549; test: Antiproliferative activity against cis-platinum-resistant human A549 cells after 48 hrs by SRB method; format: functional, cell-based; details: A549, 48 h
In short: as §1, with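 “h. Cells were fixed with TCA at 4 °C for 1 h, stained with 0.4% SRB, and the dye was solubilized in 10 mM Tris pH 10.4. OD was read at 515 nm with day-0 OD subtracted.” for “h.”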

[16] = system: A2780; test: Antiproliferative activity against human A2780 cells after 48 hrs by SRB method; format: functional, cell-based; details: A2780, 48 h; in short: as §1
[17] = Drug resistance index, ratio of IC50 for vincristine-resistant human HCT8 cells to IC50 for human HCT8 cells; format: functional, HCT-8; in short: as §2
[18] = system: A2780; test: Drug resistance index, ratio of IC50 for taxol-resistant human A2780 cells to IC50 for human A2780 cells; format: functional; in short: as §2
[19] = system: A549; test: Drug resistance index, ratio of IC50 for cis-platinum-resistant human A549 cells to IC50 for human A549 cells; format: functional; in short: as §2
[20] = system: A549; test: Cell cycle arrest in human A549 cells assessed as accumulation at G2/M phase at 62.5 nM after 24 hrs by Hoechst 33342 staining-based ArrayScanVTI analysis; format: functional; in short: as §3

IC50 [2] [nM]	inhibition [3]	IC50 [4] [nM]	IC50 [5] [nM]	IC50 [6] [nM]	IC50 [8] [nM]	IC50 [13] [nM]	IC50 [14] [nM]	IC50 [15] [nM]	IC50 [16] [nM]	SMILES	IC50 [1] [nM]	IC50 [7] [nM]	Ratio IC50 [9]	IC50 [10] [nM]	Activity [11]	Activity [12]	Ratio IC50 [17]	Ratio IC50 [18]	Ratio IC50 [19]	Activity [20]
3200	inactive	8500	7600	4900						COc1ccc(/C=C/C(=O)c2ccccc2-c2ccc(OC)c(OC)c2)cc1OC	2500									
2800	inactive	7600	6600	4000						COc1cc(/C=C/C(=O)c2ccccc2-c2ccc(F)cc2)ccc1O	2500									
93		140	61	670	120	690	1800	210	170	COc1ccc(/C=C/C(=O)c2ccccc2-c2ccc(F)cc2)cc1	53	220	0.29	230	Active	Active	1	4.1	1.1	
30		82	41	220	24	230	3400	74	63	COc1ccc(/C=C/C(=O)c2ccccc2-c2ccc(F)cc2)cc1B(O)O	21	63	0.6	84	Active		1.3	3.6	1.1	Active
